Source: ChEMBL document CHEMBL4321819, “Simple Structural Modifications Converting a Bona fide MDM2 PROTAC Degrader into a Molecular Glue Molecule: A Cautionary Tale in the Design of PROTAC Degraders” (J Med Chem, 2019)
The source made the active and inactive calls. The rule behind the calls is not given here.

Legend:
[1] = molecular target: E3 ubiquitin-protein ligase Mdm2 (Homo sapiens, UniProt Q00987); test: Induction of MDM2 degradation in human RS4:11 cells assessed as downregulation of MDM2 at 1 to 30 nM after 1 hr by Western blot analysis; format: cell-based
E3 ubiquitin-protein ligase Mdm2, sequence (Q00987 whole entry, looked up): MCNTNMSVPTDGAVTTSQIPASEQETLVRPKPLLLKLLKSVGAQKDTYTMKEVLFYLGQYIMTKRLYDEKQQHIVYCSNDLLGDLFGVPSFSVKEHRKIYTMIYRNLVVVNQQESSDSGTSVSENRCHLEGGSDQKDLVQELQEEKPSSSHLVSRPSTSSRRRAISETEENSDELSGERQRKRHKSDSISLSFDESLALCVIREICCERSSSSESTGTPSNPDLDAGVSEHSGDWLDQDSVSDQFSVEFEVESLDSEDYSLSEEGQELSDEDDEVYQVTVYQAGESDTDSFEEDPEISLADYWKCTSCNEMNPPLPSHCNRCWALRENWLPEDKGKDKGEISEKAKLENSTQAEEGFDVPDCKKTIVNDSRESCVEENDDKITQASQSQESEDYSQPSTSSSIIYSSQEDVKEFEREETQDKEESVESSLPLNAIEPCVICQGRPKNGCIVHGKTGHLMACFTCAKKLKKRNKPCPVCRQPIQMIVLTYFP
Outline: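 Western blots of MDM2 and p53 protein were run on RS4;11 cells (wild-type p53) in RPMI 1640 with 10% FBS. 2×10^6 cells/well were treated at the indicated concentrations for 1 h or 2 h. Lysis was in ice-cold buffer with protease inhibitor, followed by probing with specific antibodies.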

MOLM-13 = test: Antiproliferative activity against human MOLM13 cells expressing wild type p53 assessed as cell growth inhibition after 4 days by WST-8 assay; format: functional, cell-based; conditions: MOLM-13, 96 h
Outline: (§1)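 Leukemia cells seeded at 10000–20000 cells/well, breast cancer lines at 5000–10000 cells/well. Serially diluted compound added, then 4 days at 37 °C, 5% CO2. Growth read with WST-8 reagent after at least 1 h, absorbance at 450 nm. RS4;11, MOLM-13 and breast lines were grown in RPMI 1640; MV-4-11 and HL-60 in IMDM; all with 10% FBS. Mean ± SE, at least three independent experiments.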

MV4-11 = test: Antiproliferative activity against human MV4-11 cells expressing wild type p53 assessed as cell growth inhibition after 4 days by WST-8 assay; format: functional, cell-based; conditions: MV4-11, 96 h; outline: as §1
HL-60 = test: Antiproliferative activity against human HL60 cells with lack of p53 assessed as cell growth inhibition after 4 days by WST-8 assay; format: functional, cell-based; conditions: HL-60, 96 h; outline: as §1
MDA-MB-468 [2] = test: Antiproliferative activity against human MDA-MB-468 cells harboring mutant p53 assessed as cell growth inhibition after 4 days by WST-8 assay; format: functional, cell-based; conditions: MDA-MB-468, 96 h; outline: as §1
[3] = molecular target: Cellular tumor antigen p53 (Homo sapiens) (UniProt P04637); test: Activation of p53 in human RS4:11 cells assessed as increase in CDKN1A mRNA expression at 3 nM after 1 to 2 hrs by qRT-PCR analysis; format: cell-based
Cellular tumor antigen p53 (Homo sapiens), sequence (P04637 whole entry, looked up): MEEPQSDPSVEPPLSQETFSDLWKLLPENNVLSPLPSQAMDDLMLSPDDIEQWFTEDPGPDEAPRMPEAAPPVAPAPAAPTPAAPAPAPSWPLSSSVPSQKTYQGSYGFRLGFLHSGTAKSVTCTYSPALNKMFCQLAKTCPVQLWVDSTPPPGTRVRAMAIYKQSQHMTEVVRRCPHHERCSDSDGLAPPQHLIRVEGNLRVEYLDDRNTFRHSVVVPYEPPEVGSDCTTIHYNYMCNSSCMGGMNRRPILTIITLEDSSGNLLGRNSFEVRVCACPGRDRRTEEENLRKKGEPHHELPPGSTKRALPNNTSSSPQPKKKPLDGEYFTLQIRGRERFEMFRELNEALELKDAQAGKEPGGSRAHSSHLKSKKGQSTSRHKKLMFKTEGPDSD
Outline: (§2)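 RS4;11 cells (RPMI 1640, 10% FBS, 37 °C, 5% CO2) treated with 3 nM or 10 nM compound; total RNA extracted and mRNA of p53 targets MDM2, CDKN1A, PUMA and BAX quantified by qRT-PCR. Mean ± standard error from at least three independent experiments.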

[4] = molecular target: Cellular tumor antigen p53 (Homo sapiens) (UniProt P04637); test: Activation of p53 in human RS4:11 cells assessed as increase in PUMA mRNA expression at 3 nM after 1 to 2 hrs by qRT-PCR analysis; format: cell-based; outline: as §2
[5] = Antiproliferative activity against human RS4:11/IRMI-2 cells harboring p53 hotspot mutation Y236H/R249G assessed as cell growth inhibition without interaction with cereblon after 4 days by WST-8 assay; format: functional, cell-based; conditions: RS4-11, 96 h; outline: as §1
MDA-MB-468 [6] = test: Antiproliferative activity against human MDA-MB-468 cells harboring mutant p53 assessed as cell growth inhibition without interaction with cereblon after 4 days by WST-8 assay; format: functional, cell-based; conditions: MDA-MB-468, 96 h
MDA-MB-231 [7] = test: Antiproliferative activity against human MDA-MB-231 cells transfected with CRBN siRNA LQ-021086-10-0002 assessed as cell growth inhibition after 4 days by WST-8 assay; format: functional, cell-based; conditions: MDA-MB-231, 72 h, in the assay text read “after 3 days” for “after 4 days”
Outline: (§3)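 MDA-MB-231 or MDA-MB-468 cells transfected for 2 days using Lipofectamine RNAiMAX with MDM2 siRNA, one of two CRBN siRNAs, or non-targeting control siRNA. Compound then added and growth read by WST-8 at 450 nm.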

MDA-MB-468 [8] = test: Antiproliferative activity against human MDA-MB-468 cells transfected with CRBN siRNA LQ-021086-10-0002 assessed as cell growth inhibition after 4 days by WST-8 assay; format: functional, cell-based; conditions: MDA-MB-468, 96 h; outline: as §3
MDA-MB-231 [9] = test: Antiproliferative activity against human MDA-MB-231 cells assessed as cell growth inhibition after 4 days in presence of control siRNA for 3 days followed by compound treatment by WST-8 assay; format: functional, cell-based
MDA-MB-468 [10] = test: Antiproliferative activity against human MDA-MB-468 cells assessed as cell growth inhibition after 4 days in presence of control siRNA for 3 days followed by compound treatment by WST-8 assay; format: functional, cell-based
[11] = molecular target: T1, Protein cereblon/Eukaryotic peptide chain release factor GTP-binding subunit ERF3A/DNA damage-binding protein 1/Cullin-4A (Homo sapiens) (UniProt Q96SW2+Q16531+Q13619+P15170); test: Protac activity at GSPT1/CUL4/DDB1/CRBN in human RS4:11 cells expressing wild type p53 assessed as effect on GSPT1 mRNA level after 3 hrs by qRT-PCR analysis; format: cell-based
T1 sequence (P15170 whole entry, looked up): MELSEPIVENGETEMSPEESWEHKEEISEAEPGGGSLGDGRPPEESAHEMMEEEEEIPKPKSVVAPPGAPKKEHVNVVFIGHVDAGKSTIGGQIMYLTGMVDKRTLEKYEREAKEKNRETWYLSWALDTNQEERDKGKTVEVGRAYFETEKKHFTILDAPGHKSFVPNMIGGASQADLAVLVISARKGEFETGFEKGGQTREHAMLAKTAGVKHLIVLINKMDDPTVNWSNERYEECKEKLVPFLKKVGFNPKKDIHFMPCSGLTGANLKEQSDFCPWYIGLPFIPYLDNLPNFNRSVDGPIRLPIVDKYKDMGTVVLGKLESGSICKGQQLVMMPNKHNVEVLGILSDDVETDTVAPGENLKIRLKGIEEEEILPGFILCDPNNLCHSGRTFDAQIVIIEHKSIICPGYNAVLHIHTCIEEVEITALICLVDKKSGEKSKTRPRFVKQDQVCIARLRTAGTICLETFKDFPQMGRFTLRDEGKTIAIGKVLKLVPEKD
T1 sequence (Q13619 whole entry, looked up): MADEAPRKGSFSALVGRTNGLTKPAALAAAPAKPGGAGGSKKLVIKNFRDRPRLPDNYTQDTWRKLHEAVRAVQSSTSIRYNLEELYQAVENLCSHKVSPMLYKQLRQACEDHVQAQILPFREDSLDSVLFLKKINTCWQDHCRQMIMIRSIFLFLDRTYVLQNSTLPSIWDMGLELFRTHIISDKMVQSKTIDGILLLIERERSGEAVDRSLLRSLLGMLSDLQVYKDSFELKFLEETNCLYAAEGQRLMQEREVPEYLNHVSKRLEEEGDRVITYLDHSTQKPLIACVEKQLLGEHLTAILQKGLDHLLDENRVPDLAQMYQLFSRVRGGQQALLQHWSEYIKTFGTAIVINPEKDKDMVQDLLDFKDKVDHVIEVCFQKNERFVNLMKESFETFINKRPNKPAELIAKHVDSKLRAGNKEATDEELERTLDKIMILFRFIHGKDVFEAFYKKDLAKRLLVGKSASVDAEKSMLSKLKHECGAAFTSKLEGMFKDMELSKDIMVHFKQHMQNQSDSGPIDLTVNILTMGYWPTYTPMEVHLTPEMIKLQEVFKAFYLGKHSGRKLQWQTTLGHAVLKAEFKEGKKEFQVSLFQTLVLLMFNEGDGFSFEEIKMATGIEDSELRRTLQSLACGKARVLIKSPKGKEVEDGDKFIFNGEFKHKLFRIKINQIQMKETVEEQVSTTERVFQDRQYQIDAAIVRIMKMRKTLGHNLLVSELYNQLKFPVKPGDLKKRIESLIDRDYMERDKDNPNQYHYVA
T1 sequence (Q16531 whole entry, looked up): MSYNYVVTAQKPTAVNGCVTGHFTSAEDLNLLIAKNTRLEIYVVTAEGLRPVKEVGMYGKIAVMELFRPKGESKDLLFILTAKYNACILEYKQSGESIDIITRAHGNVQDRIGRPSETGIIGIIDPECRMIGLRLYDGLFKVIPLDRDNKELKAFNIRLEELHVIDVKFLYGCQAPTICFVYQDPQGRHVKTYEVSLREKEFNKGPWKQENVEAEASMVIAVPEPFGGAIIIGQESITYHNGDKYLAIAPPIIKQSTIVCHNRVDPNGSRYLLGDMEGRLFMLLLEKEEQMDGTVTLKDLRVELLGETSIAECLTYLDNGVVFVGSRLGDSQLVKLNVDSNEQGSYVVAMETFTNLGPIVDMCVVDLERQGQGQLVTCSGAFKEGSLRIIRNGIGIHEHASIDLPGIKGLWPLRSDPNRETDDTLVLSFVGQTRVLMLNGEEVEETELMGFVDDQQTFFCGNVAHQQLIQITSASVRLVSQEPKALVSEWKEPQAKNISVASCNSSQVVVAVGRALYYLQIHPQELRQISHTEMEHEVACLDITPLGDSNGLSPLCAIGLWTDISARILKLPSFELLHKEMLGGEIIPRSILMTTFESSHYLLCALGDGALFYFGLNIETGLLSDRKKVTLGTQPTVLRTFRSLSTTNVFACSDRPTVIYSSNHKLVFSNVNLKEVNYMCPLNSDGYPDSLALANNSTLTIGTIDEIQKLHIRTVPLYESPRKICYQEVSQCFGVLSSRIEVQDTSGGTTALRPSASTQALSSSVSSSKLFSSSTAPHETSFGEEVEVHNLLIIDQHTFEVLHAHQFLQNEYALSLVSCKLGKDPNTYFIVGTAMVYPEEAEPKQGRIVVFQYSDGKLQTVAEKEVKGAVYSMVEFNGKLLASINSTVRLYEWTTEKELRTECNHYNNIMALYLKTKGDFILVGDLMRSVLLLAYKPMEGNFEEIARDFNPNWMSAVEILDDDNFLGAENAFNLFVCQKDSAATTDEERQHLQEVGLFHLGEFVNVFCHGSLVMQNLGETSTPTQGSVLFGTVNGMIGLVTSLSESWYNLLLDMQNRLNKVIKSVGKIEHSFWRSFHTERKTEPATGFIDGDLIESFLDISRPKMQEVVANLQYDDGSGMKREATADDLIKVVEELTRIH
T1 sequence (Q96SW2 whole entry, looked up): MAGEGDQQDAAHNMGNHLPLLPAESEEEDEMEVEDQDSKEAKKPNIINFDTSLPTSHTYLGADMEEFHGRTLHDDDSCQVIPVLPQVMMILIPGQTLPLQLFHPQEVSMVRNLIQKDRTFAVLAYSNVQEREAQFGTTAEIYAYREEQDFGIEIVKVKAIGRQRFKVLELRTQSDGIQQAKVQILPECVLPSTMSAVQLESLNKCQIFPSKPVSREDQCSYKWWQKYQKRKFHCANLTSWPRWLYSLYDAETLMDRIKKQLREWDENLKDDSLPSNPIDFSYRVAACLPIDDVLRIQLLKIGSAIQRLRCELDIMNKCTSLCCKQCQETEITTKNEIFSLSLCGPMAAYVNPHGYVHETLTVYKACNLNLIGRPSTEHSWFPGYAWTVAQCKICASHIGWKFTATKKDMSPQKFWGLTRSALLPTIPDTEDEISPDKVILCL
Outline: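 Total RNA taken from treated cells at the indicated time points. RNA concentration measured on a plate reader. GSPT1 mRNA quantified by qRT-PCR. Data are mean ± standard error from at least three independent experiments.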

[12] = molecular target: T1, Protein cereblon/Eukaryotic peptide chain release factor GTP-binding subunit ERF3A/DNA damage-binding protein 1/Cullin-4A (Homo sapiens); test: Protac activity at GSPT1/CUL4/DDB1/CRBN in human RS4:11/IRMI-2 cells harboring p53 hotspot mutation Y236H/R249G assessed as decrease in GSPT1 protein level after 2 hrs by Western blot analysis; format: cell-based
Outline: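 RS4;11 (wild-type p53) or RS4;11/IRMI-2 (MDM2 inhibitor-resistant derivative, mutant p53) cells kept in RPMI 1640 with 10% FBS at 37 °C, 5% CO₂. 2×10^6 cells/well treated at the indicated concentrations and times, then lysed in ice-cold lysis buffer with protease inhibitor. GSPT1 detected by Western blot with a specific antibody.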

[13] = molecular target: T2, Eukaryotic peptide chain release factor GTP-binding subunit ERF3A (Homo sapiens, UniProt P15170); test: Induction of GSPT1 degradation in human RS4:11 cells measured after 24 hrs by Western blot analysis; format: cell-based
T2 sequence (P15170 whole entry): as the sequence (P15170 whole entry, looked up) above

[14] = molecular target: T2, Eukaryotic peptide chain release factor GTP-binding subunit ERF3A; test: Induction of GSPT1 degradation in human MDA-MB-231 cells transfected with CRBN siRNA LQ-021086-11-0002 assessed as decrease in GSPT1 protein level at 0.1 uM after 2 to 24 hrs by Western blot analysis; format: cell-based
Outline: (§4)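 MDA-MB-231 or MDA-MB-468 cells transfected 2 days with CRBN siRNA (Lipofectamine RNAiMAX; non-targeting siRNA as control), then exposed to 0.1 μM for 2 h or 24 h. Cell culture was RPMI 1640 with 10% FBS at 37 °C, 5% CO2. GSPT1 and cereblon protein were probed by Western blot.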

[15] = molecular target: T2, Eukaryotic peptide chain release factor GTP-binding subunit ERF3A; test: Induction of GSPT1 degradation in human MDA-MB-468 cells transfected with CRBN siRNA LQ-021086-10-0002 assessed as decrease in GSPT1 protein level at 0.1 uM after 2 to 24 hrs by Western blot analysis; format: cell-based; outline: as §4
RS4-11 = test: Antiproliferative activity against human RS4:11 cells expressing wild type p53 assessed as MDM2-independent cell growth inhibition after 4 days by WST-8 assay; format: functional, cell-based; conditions: RS4-11, 96 h; outline: as §1
[16] = molecular target: T2, Eukaryotic peptide chain release factor GTP-binding subunit ERF3A; test: Induction of GSPT1 degradation in human RS4:11 cells at 0.1 uM pretreated with Nedd8 inhibitor MLN4924 followed by compound treatment after 2 hrs by Western blot analysis

O=C1CCC(N2Cc3c(CCCCCNC(=O)[C@@H]4NC5(CCCCC5)[C@@]5(C(=O)Nc6cc(Cl)ccc65)[C@H]4c4cccc(Cl)c4F)cccc3C2=O)C(=O)N1 (stereo not given in full)
Activity [1]: inactive | IC50 (MOLM-13): 24.6 nM | IC50 (MV4-11): 7.9 nM | IC50 (HL-60): 8.3 nM | IC50 (MDA-MB-468 [2]): 26.4 nM | Activity [3]: inactive | Activity [4]: inactive | IC50 [5]: 2.6 nM | IC50 (MDA-MB-468 [6]): 26.4 nM | IC50 (MDA-MB-231 [7]): > 3000 nM | IC50 (MDA-MB-468 [8]): > 1000 nM | IC50 (MDA-MB-231 [9]): 30 nM | IC50 (MDA-MB-468 [10]): 62 nM | Activity [11]: inactive | Activity [12]: Active | DC50 [13]: 1.3 nM | Activity [14]: inactive | Activity [15]: inactive | IC50 (RS4-11): 2.3 nM | Activity [16]: inactive
